The source of these data is ChEMBL document CHEMBL1158481, “Adenine-based acyclic nucleotides as novel P2X3 receptor ligands” (J Med Chem, 2009).

Calls of active or inactive are those of the source. The rule behind the calls is not given here.

Holding throughout (conditions): HEK293
Test [1] deals with T1, P2X purinoceptor 3 (Rattus norvegicus) (UniProt P49654).
T1 sequence (whole entry): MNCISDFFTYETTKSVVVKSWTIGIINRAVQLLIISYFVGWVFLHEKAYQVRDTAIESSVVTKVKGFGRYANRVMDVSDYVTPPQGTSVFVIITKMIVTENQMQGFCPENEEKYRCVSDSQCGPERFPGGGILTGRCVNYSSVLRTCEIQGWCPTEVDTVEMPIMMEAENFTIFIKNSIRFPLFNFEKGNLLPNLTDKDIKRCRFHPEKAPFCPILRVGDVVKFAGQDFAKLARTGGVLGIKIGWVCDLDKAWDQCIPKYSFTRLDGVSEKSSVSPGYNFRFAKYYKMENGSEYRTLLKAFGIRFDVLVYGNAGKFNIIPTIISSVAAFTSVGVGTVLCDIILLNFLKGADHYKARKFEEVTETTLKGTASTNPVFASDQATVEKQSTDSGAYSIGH
The test can be described thus: Activity at rat P2X3 receptor expressed in HEK cells assessed as induction of inward current at 100 uM by patch clamp method. Type of test: cell-based. In short, it runs like this: (§1)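 HEK 293T cells transiently transfected with rat P2X3 (calcium phosphate), recorded 48 h post-transfection by whole-cell patch clamp at -60 mV in HEPES-buffered saline pH 7.4, CsCl pipette. Compound applied at 100 μM by rapid superfusion; inward current compared with averaged control current from ≥3 applications of α,β-meATP 100 μM for 2 s, 5 min apart.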
A general note: In patch-clamp work, channel activity is measured electrically.

The target in test [2] is T1, P2X purinoceptor 3 (Rattus norvegicus). Put plainly: Agonist activity at rat P2X3 receptor expressed in HEK cells assessed as induction of inward current at 100 uM by patch clamp method relative to alpha, beta-meATP. Type of test: functional, cell-based. The method in brief:
as §1

Test [3] has the same target. Put plainly: Antagonist activity at rat P2X3 receptor expressed in HEK cells assessed as inhibition of alpha, beta-meATP-induced inward current at 100 uM by patch clamp method. The class given is functional, cell-based. The arrangement: scale not given: the % may be the effect or the level left. In short, it runs like this: (§2)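 Rat P2X3 subunit plasmid transfected (calcium phosphate) into HEK 293T cells, used 48 h later. Whole-cell clamp at -60 mV, fast superfusion; acyclic nucleotide (100 μM) preapplied 20 s, then α,β-meATP 100 μM for 2 s. Peak inward current expressed as % of control α,β-meATP response; n=7 cells, mean ± SEM, paired t or Mann-Whitney test.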

For test [4] the target is unchanged. The test can be described thus: Activity at rat P2X3 receptor expressed in HEK cells assessed as depression of amplitude current subsequent response to alpha, beta-meATP by patch clamp method relative to control. Type of test: cell-based. In short, it runs like this: as §2
Test [5] has the same target. Put plainly: Activity at rat P2X3 receptor expressed in HEK cells assessed inhibition of alpha, beta-meATP induced response by patch clamp method. Type of test: cell-based. In short, it runs like this: as §2
For test [6] the target is unchanged. Put plainly: Agonist activity at rat P2X3 receptor expressed in HEK cells assessed as induction of alpha, beta-meATP inward current at 100 uM pretreated before alpha, beta-meATP induction by patch clamp method. The class given is functional, cell-based. In short, it runs like this:
as §2

`Nc1nc(N)c2ncn(CCCCOP(=O)(O)OP(=O)(O)O)c2n1`: the outcome in test [1] and in test [2] was Active.
As for `Nc1ncnc2c1ncn2CCCCOP(=O)(O)OP(=O)(O)OP(=O)(O)O`, in test [2], the Activity was determined as 36%.
As for `CCCCC#Cc1nc(N)c2ncn(CCCCOP(=O)(O)O)c2n1`, the result in test [1] and in test [2] was inactive. Further, in test [3], the Activity came to 20%.
On to `Nc1nc(Cl)nc2c1ncn2CCCCOP(=O)(O)OP(=O)(O)O`, for which the result in test [2] was Active.
On to `Nc1nc(I)nc2c1ncn2CCCCOP(=O)(O)O`, for which the outcome in test [1] and in test [2] was inactive. In addition, the Activity in test [4] was determined as 80%; in test [3], 20%.
On to `Nc1nc(I)nc2c1ncn2CCCCOP(=O)(O)OP(=O)(O)OP(=O)(O)O`, for which the result in test [1] and in test [5] was Active. Also, the Activity in test [2] worked out at 60%.
As to `Nc1nc(OCCc2ccccc2)nc2c1ncn2CCCCOP(=O)(O)OP(=O)(O)O`, the result in test [2] was Active.
For `Nc1nc(Cl)nc2c1ncn2CCCCOP(=O)(O)O`, the outcome in test [2] was inactive. The Activity in test [3] was found to be 20%.
Consider `Nc1nc(N)c2ncn(CCCCOP(=O)(O)OP(=O)(O)OP(=O)(O)O)c2n1`, for which the outcome in test [1] was Active. In addition, the Activity came to 25% in test [2] and 17% in test [6].
For the molecule `Nc1ncnc2c1ncn2CCCCOP(=O)(O)OP(=O)(O)O`, the Activity in test [2] came to 32%.
In the case of `Nc1nc(OCCc2ccccc2)nc2c1ncn2CCCCOP(=O)(O)O`, the result in test [2] was inactive. For the same molecule, the Activity in test [3] turned out to be 20%.
For the molecule `Nc1nc(N)c2ncn(CCCCOP(=O)(O)O)c2n1`, the result in test [1] and in test [2] was inactive. For the same molecule, in test [3], the Activity was found to be 20%.
In the case of `Nc1nc(Cl)nc2c1ncn2CCCCOP(=O)(O)OP(=O)(O)OP(=O)(O)O`, the Activity in test [2] came out at 30%.
For the molecule `Nc1ncnc2c1ncn2[C@@H]1O[C@H](COP(=O)(O)CP(=O)(O)OP(=O)(O)O)[C@@H](O)[C@H]1O` (single isomer, unassigned), the result in test [1] was Active.
With `Nc1nc(OCCc2ccccc2)nc2c1ncn2CCCCOP(=O)(O)OP(=O)(O)OP(=O)(O)O`, the result in test [2] was Active.
Same read-out and setting: under `Nc1ncnc2c1ncn2CCCCOP(=O)(O)O` stands “inactive”.
For the molecule `CCCCC#Cc1nc(N)c2ncn(CCCCOP(=O)(O)OP(=O)(O)OP(=O)(O)O)c2n1`, the outcome in test [1] and in test [5] was Active. Further, the Activity in test [2] was determined as 38%.
